Data reported in ChEMBL document CHEMBL1125232, “Synthesis and biological activity of bay-region metabolites of a cyclopenta-fused polycyclic aromatic hydrocarbon: benz[j]aceanthrylene” (1991).

Key:
Type in all cases: functional, Salmonella enterica subsp. enterica serovar Typhimurium
Salmonella typhimurium [1] = assay: (§1) Mutagenicity determined by Ames assay in Salmonella Typhimurium strain TA98, without metabolic activation by Aroclor 1254 induced rat liver S9 at a dose of 20 ug/plate
In short: (§2)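 Ames plate incorporation assay in TA98, modified per Claxton, with no S9 or cofactors added. Test compounds were given from DMSO solution. Each dose level was plated in duplicate on two or three separate occasions. Read-out is mean His+ revertants/plate.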

Salmonella typhimurium [2] = assay: (§3) Mutagenicity determined by Ames assay in Salmonella Typhimurium strain TA98, without metabolic activation by Aroclor 1254 induced rat liver S9 at a dose of 1.0 ug/plate; in short: as §2
Salmonella typhimurium [3] = assay: Mutagenicity determined by Ames assay in Salmonella Typhimurium strain TA98, without metabolic activation by Aroclor 1254 induced rat liver S9 at a dose of 0.5 ug/plate; parameters: unit: revertants/plate; in short: as §2
Salmonella typhimurium [4] = assay: (§4) Mutagenicity determined by Ames assay in Salmonella Typhimurium strain TA98, with metabolic activation by Aroclor 1254 induced rat liver S9 at a dose of 5 ug/plate
In short: (§5)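 Ames plate incorporation assay, modified per Claxton, in TA98. Compounds dissolved in DMSO. Each plate received 0.8 mg S9 protein from livers of Aroclor 1254-treated male rats, plus NADPH-generating cofactors. Each dose was run in duplicate on two or three separate occasions. Values are mean His+ revertants/plate.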

Salmonella typhimurium [5] = assay: (§6) Mutagenicity determined by Ames assay in Salmonella Typhimurium strain TA98, with metabolic activation by Aroclor 1254 induced rat liver S9 at a dose of 0.5 ug/plate; in short: as §5
Salmonella typhimurium [6] = assay: (§7) Mutagenicity determined by Ames assay in Salmonella Typhimurium strain TA98, with metabolic activation by Aroclor 1254 induced rat liver S9 at a dose of 20 ug/plate; in short: as §5
Salmonella typhimurium [7] = assay: (§8) Mutagenicity determined by Ames assay in Salmonella Typhimurium strain TA98, without metabolic activation by Aroclor 1254 induced rat liver S9 at a dose of 10 ug/plate; in short: as §2
Salmonella typhimurium [8] = assay: (§9) Specific mutagenicity in the presence of protein S9, was expressed as His+ revertants/nmol, calculated by least-square linear regression.
In short: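 Ames plate incorporation assay in TA98 with 0.8 mg Aroclor 1254-induced male rat liver S9 protein per plate plus NADPH-generating cofactors; compounds in DMSO; doses in duplicate on two or three occasions. His+ revertants/nmol from least-squares linear regression of the dose-response curve's linear part, up to 10 µg/plate.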

Salmonella typhimurium [9] = assay: (§10) Mutagenicity determined by Ames assay in Salmonella Typhimurium strain TA98, without metabolic activation by Aroclor 1254 induced rat liver S9 at a dose of 5 ug/plate; in short: as §2
Salmonella typhimurium [10] = assay: (§11) Mutagenicity determined by Ames assay in Salmonella Typhimurium strain TA98, with metabolic activation by Aroclor 1254 induced rat liver S9 at a dose of 10 ug/plate; in short: as §5
Salmonella typhimurium [11] = assay: (§12) Specific mutagenicity in the absence of protein S9, was expressed as His+ revertants/nmol, calculated by least-square linear regression.
In short: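 Ames plate incorporation assay in TA98 without S9; compounds in DMSO; doses in duplicate on two or three occasions. His+ revertants/nmol from least-squares linear regression of the linear part of the dose-response curve, up to 10 µg/plate for most compounds and to 5 or 20 µg/plate for others.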

Salmonella typhimurium [12] = assay: (§13) Mutagenicity determined by Ames assay in Salmonella Typhimurium strain TA98, with metabolic activation by Aroclor 1254 induced rat liver S9 at a dose of 1.0 ug/plate; in short: as §5
Salmonella typhimurium [13] = assay: as §1; remark: listed apart in the source
In short: (§14)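 Ames plate incorporation test following Claxton's modification, run without S9, with compounds dissolved in DMSO. Each dose was plated in duplicate on two or three separate occasions, and the value is the mean His⁺ revertants/plate. The positive control was 2-nitrofluorene at 3 μg/plate, with DMSO as the solvent control.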

Salmonella typhimurium [14] = assay: as §4; remark: listed apart in the source
In short: (§15)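 Ames plate incorporation test following Claxton's modification, with compounds dissolved in DMSO. Each plate received 0.8 mg S9 protein from livers of Aroclor 1254-treated male rats plus NADPH-generating cofactors. Each dose was plated in duplicate on two or three separate occasions, and the value is the mean His⁺ revertants/plate. The positive control was 2-anthramine at 0.5 μg/plate, with DMSO as the solvent control.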

Salmonella typhimurium [15] = assay: as §10; in short: as §14; remark: listed apart in the source
Salmonella typhimurium [16] = assay: as §12; remark: listed apart in the source
In short: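 Calculated as His⁺ revertants/nmol by least-squares linear regression over the linear portion of the no-S9 plate-incorporation dose–response (DMSO solutions, duplicate plates, two or three occasions). The fit ran to 10 μg/plate for most compounds, but for two compounds it ran to 5 or 20 μg/plate.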

Salmonella typhimurium [17] = assay: as §11; in short: as §15; remark: listed apart in the source
Salmonella typhimurium [18] = assay: as §13; in short: as §15; remark: listed apart in the source
Salmonella typhimurium [19] = assay: as §7; in short: as §15; remark: listed apart in the source
Salmonella typhimurium [20] = assay: as §6; in short: as §15; remark: listed apart in the source
Salmonella typhimurium [21] = assay: as §9; remark: listed apart in the source
In short: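 Calculated as His⁺ revertants/nmol by least-squares linear regression over the linear portion of the dose–response to 10 μg/plate. Plates received 0.8 mg Aroclor 1254-induced male rat liver S9 protein with NADPH-generating cofactors. Compounds were dissolved in DMSO and plated in duplicate on two or three occasions.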

Salmonella typhimurium [22] = assay: as §3; in short: as §14; remark: listed apart in the source
Salmonella typhimurium [23] = assay: as §8; in short: as §14; remark: listed apart in the source

C1=CC2OC2c2ccc3c4c5c(cccc5cc3c21)C=C4 (stereo not drawn)
Mutagenicity (Salmonella typhimurium [1]): 46 | Mutagenicity (Salmonella typhimurium [2]): 26 | Mutagenicity (Salmonella typhimurium [3]): 28 | Mutagenicity (Salmonella typhimurium [4]): 176 | Mutagenicity (Salmonella typhimurium [5]): 58 | Mutagenicity (Salmonella typhimurium [6]): 350 | Mutagenicity (Salmonella typhimurium [7]): 39 | Activity (Salmonella typhimurium [8]): 5.6 | Mutagenicity (Salmonella typhimurium [9]): 34 | Mutagenicity (Salmonella typhimurium [10]): 272 | Activity (Salmonella typhimurium [11]): 0.2 | Mutagenicity (Salmonella typhimurium [12]): 71

O[C@H]1c2ccc3c4c5c(cccc5cc3c2[C@@H]2OC2[C@@H]1O)C=C4 (stereo partly drawn)
Mutagenicity (Salmonella typhimurium [13]): 93 | Mutagenicity (Salmonella typhimurium [14]): 283 | Mutagenicity (Salmonella typhimurium [15]): 186 | Activity (Salmonella typhimurium [16]): 10 | Mutagenicity (Salmonella typhimurium [17]): 287 | Mutagenicity (Salmonella typhimurium [18]): 86 | Mutagenicity (Salmonella typhimurium [19]): 148 | Mutagenicity (Salmonella typhimurium [3]): 37 | Mutagenicity (Salmonella typhimurium [20]): 51 | Activity (Salmonella typhimurium [21]): 12.9 | Mutagenicity (Salmonella typhimurium [22]): 53 | Mutagenicity (Salmonella typhimurium [23]): 172

C1=Cc2c3ccc4ccccc4c3cc3cccc1c23 [BENZO[J]ACEANTHRYLENE]
Mutagenicity (Salmonella typhimurium [1]): 38 | Mutagenicity (Salmonella typhimurium [2]): 39 | Mutagenicity (Salmonella typhimurium [3]): 35 | Mutagenicity (Salmonella typhimurium [4]): 429 | Mutagenicity (Salmonella typhimurium [5]): 76 | Mutagenicity (Salmonella typhimurium [6]): 915 | Mutagenicity (Salmonella typhimurium [7]): 32 | Activity (Salmonella typhimurium [8]): 12.9 | Mutagenicity (Salmonella typhimurium [9]): 38 | Mutagenicity (Salmonella typhimurium [10]): 694 | Activity (Salmonella typhimurium [11]): 0.1 | Mutagenicity (Salmonella typhimurium [12]): 103

O[C@H]1C=Cc2c(ccc3c4c5c(cccc5cc23)C=C4)[C@@H]1O
Mutagenicity (Salmonella typhimurium [13]): 75 | Mutagenicity (Salmonella typhimurium [14]): 335 | Mutagenicity (Salmonella typhimurium [15]): 43 | Activity (Salmonella typhimurium [16]): 0.7 | Mutagenicity (Salmonella typhimurium [17]): 469 | Mutagenicity (Salmonella typhimurium [18]): 100 | Mutagenicity (Salmonella typhimurium [19]): 543 | Mutagenicity (Salmonella typhimurium [3]): 36 | Mutagenicity (Salmonella typhimurium [20]): 67 | Activity (Salmonella typhimurium [21]): 9.4 | Mutagenicity (Salmonella typhimurium [22]): 40 | Mutagenicity (Salmonella typhimurium [23]): 45
